# Experimental data published in article PMC4489158 (Biochemistry, 2009).
# Experiments:
# [1] = system: γ-secretase cleavage of APLP1 (APLP1 ICD production); assay: ICD in vitro generation; format: biochemical, human; details: for effect on ICD production from APLP1: tested between 100 and 500 µM
# [2] = system: γ-secretase processing of APP (APP CTFs); assay: CTF accumulation in intact CHO cells expressing APP-His; format: cell-based, Chinese hamster; details: overnight (14 h)
# Summary of the method: (§1)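 CHO cells stably expressing full-length human His-tagged APP or APLP1 (zeocin selection) were grown to confluence in six-well plates, then treated overnight (~14 h) with test compound or vehicle. Cells were lysed in NP-40 buffer with protease inhibitors. Equal protein (BCA) was immunoblotted with TetraHis antibody and ECL. CTF bands were quantified as fold over vehicle, with at least three measurements, and significance was assessed by two-way ANOVA.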
# [3] = system: γ-secretase processing of APLP1 (APLP1 CTFs); assay: CTF accumulation in intact CHO cells expressing APLP1-His; format: cell-based, Chinese hamster; details: overnight (14 h)
# Summary of the method: as §1
# [4] = molecular target: γ-secretase cleavage of APLP2 (APLP2 ICD production) (Cricetulus griseus, UniProt A0A061HTR1+A0A061IL97+A0A8C2QG42+G3HNF2); assay: ICD in vitro generation; format: biochemical, human; details: for effect on ICD production from APLP2: tested between 100 and 500 µM
# [5] = molecular target: γ-secretase cleavage of APP (APP ICD production) (Cricetulus griseus, UniProt A0A061HTR1+A0A061IL97+A0A8C2QG42+G3HNF2); assay: ICD in vitro generation; format: biochemical, human; details: for concentration at which APP ICD production is decreased: microsomes; for effect on ICD production from APP: tested between 100 and 500 µM
# [6] = system: γ-secretase (Aβ42, Aβ38, Aβ40 production); details: cited from earlier work
# [7] = cited from earlier work
compound,measurement,setting,value
"C[C@H](NC(=O)Cc1cc(F)cc(F)c1)C(=O)NC(C(=O)OC(C)(C)C)c1ccccc1 (stereo partly drawn) [DAPT, N-[N-(3,5-difluoro-phenacetyl)-l-alanyl]-S-phenylglycine tert-butyl ester]",IC50,[1]; read-out: IC50 of γ-secretase processing of APLP1 (ICD production),95.7 nM
"CC(C(=O)O)c1cccc(Oc2cc(Cl)cc(Cl)c2)c1 (centres unmarked) [FT-9, 2-[3-(3,5-dichlorophenoxy)phenyl]propanoic acid]",concentration causing accumulation of APP CTFs,[2],≥ 5 µM
same,concentration required to cause a 2-fold increase in APP CTFs,[2],3.4 ± 0.4 µM
same,concentration causing significant accumulation of APLP1 CTFs,[3],≥ 20 µM
same,concentration required to cause a 2-fold increase in APLP1 CTFs,[3],25.7 ± 8.9 µM
same,concentration at which APLP2 ICD production is decreased,[4]; microsomes,≥ 100 µM
same,inhibition at 500 µM,[4]; read-out: reduction of APLP2 ICDs,70 to 75%
same,reduction of APLP1 ICDs,"[1]; 500 µM, highest concentration tested",~ 38%
same,concentration at which APLP1 ICD production is decreased,[1]; microsomes,≥ 100 µM
same,concentration at which APP ICD production is decreased,[5],≥ 100 µM
same,inhibition at 500 µM,[5]; read-out: reduction of APP ICDs,70 to 75%
"C[C@@H](C(=O)O)c1ccc(-c2ccccc2)c(F)c1 [R-flurbiprofen, 2-(3-fluoro-4-phenylphenyl)propanoate]",effect on ICD production from APLP2,[4],weak inhibitory effect
same,effect on Aβ38 levels,[6],increase
same,effect on Aβ42 levels,[6],reducing
same,effect on ICD production from APLP1,[1],unaffected
same,concentration at which APP ICD production is decreased,[5],≥ 400 µM
same,effect on ICD production from APP,[5],weakly inhibited
same,brain penetrance,[7],poor
"C[C@H](NC(=O)Cc1cc(F)cc(F)c1)C(=O)N[C@H]1N=C(c2ccccc2)c2ccccc2N(C)C1=O [compound E, (2S)-2-{[(3,5-Difluorophenyl)acetyl]amino}-N-[(3S)-1-methyl-2-oxo-5-phenyl-2,3-dihydro-1H-1,4-benzodia-zepin-3-yl]propanamide]","concentration needed for a 2-fold increase in CTF band signal, APP",[2],0.27 ± 0.01 nM
same,"concentration needed for a 2-fold increase in CTF band signal, APLP1",[3],0.24 ± 0.22 nM
propan-2-yl 2-[4-(4-chlorobenzoyl)phenoxy]-2-ethylpropanoate [fenofibrate],effect on ICD production from APLP2,[4],unaffected
same,effect on level of production of Aβ38,[6],reduces
same,effect on level of production of Aβ42,[6],increases
same,effect on levels of Aβ40,[6],almost unchanged
same,effect on ICD production from APLP1,[1],unaffected
same,effect on ICD production from APP,[5],unaffected
